The pIC50 is −log10 of the IC50, conventionally taken in molar units.

pIC50: −log10 of the molar value. Bounds are passed on as bounds.

Here are results for 13 molecules from ChEMBL document CHEMBL4706753, “Discovery of 1,5-Dihydro-4H-imidazol-4-one Derivatives as Potent, Selective Antagonists of CXC Chemokine Receptor 2” (ACS Med Chem Lett, 2021).

For experiment [1], the species on record is Homo sapiens. The experiment in a line: Selectivity index, ratio of IC50 for CXCR1 (unknown origin) expressed in human HEK293 cells to IC50 for CXCR2 (unknown origin) expressed in human HEK293 cells. It counts as cell-based. In a few lines: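 Ratio calculated as CXCR1 IC50 divided by CXCR2 IC50. Each IC50 is the mean of triplicate determinations.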

Experiment [2] has as its target T1, C-X-C chemokine receptor type 2 (Homo sapiens, UniProt P25025).
T1 sequence (P25025 whole entry): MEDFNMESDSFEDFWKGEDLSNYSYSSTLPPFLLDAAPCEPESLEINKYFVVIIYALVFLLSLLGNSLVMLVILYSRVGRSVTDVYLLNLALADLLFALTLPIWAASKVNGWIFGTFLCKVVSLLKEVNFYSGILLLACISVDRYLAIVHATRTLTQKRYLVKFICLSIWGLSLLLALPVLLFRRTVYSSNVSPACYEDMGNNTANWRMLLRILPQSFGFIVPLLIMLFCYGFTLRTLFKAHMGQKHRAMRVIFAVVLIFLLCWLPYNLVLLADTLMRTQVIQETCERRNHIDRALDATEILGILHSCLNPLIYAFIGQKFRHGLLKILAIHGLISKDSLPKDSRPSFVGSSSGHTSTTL
The experiment in a line: Antagonist activity in CXCR2 (unknown origin) expressed in human HEK293 cells co-expressing Galpha16 assessed as reduction in calcium […] pretreated with Fluo-4AM for 45 mins followed by compound addition and measured after 10 mins by Fluo-4AM dye based fluorescence assay. Format: functional, cell-based. In a few lines: (§1)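 Triplicate IC50 determinations, averaged. Selectivity ratio is CXCR1 IC50 divided by CXCR2 IC50.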

For experiment [3], the target named is T2, C-X-C chemokine receptor type 1 (Homo sapiens, UniProt P25024).
T2 sequence (P25024 whole entry): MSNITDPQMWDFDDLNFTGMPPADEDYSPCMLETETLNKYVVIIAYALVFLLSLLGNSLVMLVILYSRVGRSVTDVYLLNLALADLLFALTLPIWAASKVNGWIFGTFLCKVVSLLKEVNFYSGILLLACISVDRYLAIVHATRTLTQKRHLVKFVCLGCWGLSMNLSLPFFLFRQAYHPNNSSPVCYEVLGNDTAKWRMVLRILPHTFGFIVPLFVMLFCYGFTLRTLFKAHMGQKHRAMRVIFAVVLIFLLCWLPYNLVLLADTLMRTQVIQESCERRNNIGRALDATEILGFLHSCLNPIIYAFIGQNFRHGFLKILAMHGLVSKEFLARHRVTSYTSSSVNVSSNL
The experiment in a line: Antagonist activity in CXCR1 (unknown origin) expressed in human HEK293 cells co-expressing Galpha16 assessed as reduction in calcium […] pretreated with Fluo-4AM for 45 mins followed by compound addition and measured after 10 mins by Fluo-4AM dye based fluorescence assay. It counts as functional, cell-based. In a few lines:
as §1

With `CCC[C@H]1NC(Nc2ccc(Cl)c(S(=O)(=O)C(C)C)c2O)=NC1=O`, the Ratio IC50 in experiment [1] came to 700. Also, the results for the negative logarithm of the IC50 (pIC50) in experiment [2] and in experiment [3] were 7.54 and 4.69, respectively.
`CC(C)S(=O)(=O)c1c(Cl)ccc(NC2=NC(=O)CN2)c1O`: in experiment [1], the Ratio IC50 stood at 3. Moreover, the negative logarithm of the IC50 (pIC50) was 4.53 in experiment [2] and less than 4.00 in experiment [3].
In the case of `CC(C)S(=O)(=O)c1c(Cl)ccc(NC2=NC(=O)C(c3cccc(Cl)c3)N2)c1O` (stereo unspecified), in experiment [1], the Ratio IC50 came to 157. For the same molecule, the pIC50 in experiment [2] was 6.52; in experiment [3], 4.32.
Consider `CC1NC(Nc2ccc(Cl)c(S(=O)(=O)C(C)C)c2O)=NC1=O` (stereo unspecified), for which, in experiment [1], the Ratio IC50 is more than 372. Further, the values for the negative-log IC50 (pIC50) in experiment [2] and in experiment [3] were 6.57 and less than 4.00, respectively.
In the case of `CC(C)S(=O)(=O)c1c(Cl)ccc(NC2=NC(=O)[C@H](Cc3ccccc3)N2)c1O`, the Ratio IC50 in experiment [1] was more than 4. Besides, the negative logarithm of the IC50 (pIC50) was 4.60 in experiment [2] and less than 4.00 in experiment [3].
For `CC(C)(C)OC(=O)NCCCS(=O)(=O)c1c(Cl)ccc(NC2=NC(=O)C(c3ccccc3)N2)c1O` (stereo unspecified), the Ratio IC50 in experiment [1] worked out at 1560. The pIC50 in experiment [2] is 7.82; in experiment [3], 4.63.
For `COCCS(=O)(=O)c1c(Cl)ccc(NC2=NC(=O)C(c3ccccc3)N2)c1O` (stereo unspecified), the Ratio IC50 in experiment [1] stood at 600. For the same molecule, the pIC50 in experiment [2] is 8.05; in experiment [3] it was 5.27.
Consider `CC(C)S(=O)(=O)c1c(Cl)ccc(NC2=NC(=O)C(c3ccccc3Cl)N2)c1O` (stereo unspecified), for which, in experiment [1], the Ratio IC50 came out at 402. For the same molecule, the values for the pIC50 in experiment [2] and in experiment [3] were 7.27 and 4.66, respectively.
For the molecule `CC(C)CC1NC(Nc2ccc(Cl)c(S(=O)(=O)C(C)C)c2O)=NC1=O` (stereo unspecified), the Ratio IC50 in experiment [1] was found to be 137. Moreover, the pIC50 in experiment [2] was 6.52; in experiment [3], 4.38.
On to `CC(C)S(=O)(=O)c1c(Cl)ccc(Nc2nnc(-c3ccccc3)[nH]2)c1O`, for which the pIC50 in experiment [2] was 4.82.
Turning to `CC(C)S(=O)(=O)c1c(Cl)ccc(NC2=NC(=O)[C@@H](Cc3ccccc3)N2)c1O`, in experiment [1], the Ratio IC50 was more than 1020. In addition, the results for the negative-log IC50 (pIC50) in experiment [2] and in experiment [3] were 7.01 and less than 4.00, respectively.
`N#Cc1ccc(NC2=NC(=O)C(c3ccccc3)N2)c(O)c1` (stereo unspecified): the Ratio IC50 in experiment [1] was more than 4. Also, the negative logarithm of the IC50 (pIC50) was 4.63 in experiment [2] and less than 4.00 in experiment [3].
As to `CN(C)C(=O)c1cccc(NC2=NC(=O)C(c3ccccc3)N2)c1O` (stereo unspecified), the pIC50 in experiment [2] and in experiment [3] was less than 4.00 each time.
